What all share (format): functional
The species named for assay [1] is Rattus norvegicus. The experiment in a line: Inhibitory concentration against evoked synaptic field potential of CA1 neurons in absence of quisqualic acid from rat hippocampus. The procedure, abridged: (§1)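 Transverse 500-µm hippocampal slices from 30–100-day-old male Sprague-Dawley rats, submerged in oxygenated medium at 34 °C. Field potentials evoked by stimulating the Schaffer collaterals. Compound started at a subthreshold level and doubled every 4 min until the response fell >70% or exceeded 10 mM. IC50 was interpolated from fractional peak amplitude versus log concentration. Sequence included a 16 µM L-quisqualate exposure between tests.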

The species entered for assay [2] is Rattus norvegicus. The assay is described as follows: Inhibitory concentration against evoked synaptic field potential of CA1 neurons in presence of 16 uM quisqualic acid from rat hippocampus. The procedure, abridged:
as §1

For assay [3], the species on record is Rattus norvegicus. The experiment in a line: Sensitization effect was determined.

A value given as a limit tells only on which side of the number the result lay.

As a reminder, the IC50 is the concentration that inhibits the measured activity by half. As to `N[C@@H](CC1CC(=O)NC1=O)C(=O)O` (stereo in doubt; 5a), the IC50 in the assay filed under Rattus norvegicus [1] and in the assay listed under Rattus norvegicus [2] was above 10000 µM in each case.

Turning to `N[C@H](Cn1oc(=O)[nH]c1=O)C(=O)O`, the Sensitisation in the assay filed under Rattus norvegicus [3] worked out at 7.5. For the same compound, the results for the 50% inhibitory concentration (IC50) in the assay listed under Rattus norvegicus [1] (Rattus norvegicus) and in the assay filed under Rattus norvegicus [2] (Rattus norvegicus) were 78 µM and 10 µM, respectively.

Regarding `N[C@@H](CCP(=O)(O)O)C(=O)O`, the Sensitisation in the assay filed under Rattus norvegicus [3] is on record as 33. Further, the figures for the half-maximal inhibitory concentration (IC50) in the assay listed under Rattus norvegicus [1] (Rattus norvegicus) and in the assay filed under Rattus norvegicus [2] (Rattus norvegicus) were 1800 µM and 55 µM, respectively.

`CN1C(=O)C=C(C[C@H](N)C(=O)O)C1=O`: the Sensitisation in the assay listed under Rattus norvegicus [3] worked out at 14. Further, the figures for the IC50 in the assay listed under Rattus norvegicus [1] (Rattus norvegicus) and in the assay listed under Rattus norvegicus [2] (Rattus norvegicus) were 95 µM and 6.8 µM, respectively.

As to `N[C@@H](CC1CC(=O)NC1=O)C(=O)O` (stereo in doubt; 5b), in the assay listed under Rattus norvegicus [3], the Sensitisation amounted to 1.3. In addition, the figures for the IC50 in the assay filed under Rattus norvegicus [1] and in the assay listed under Rattus norvegicus [2] were 9200 µM and 6800 µM, respectively.

On to `N[C@@H](CC1=CC(=O)NC1=O)C(=O)O`, for which the Sensitisation in the assay filed under Rattus norvegicus [3] was found to be 2.2. Also, the IC50 in the assay listed under Rattus norvegicus [1] (Rattus norvegicus) turned out to be 21 µM; in the assay listed under Rattus norvegicus [2] (Rattus norvegicus), 9.5 µM.

Consider `N[C@@H](CC1=CC(=O)N(CC(=O)O)C1=O)C(=O)O`, for which, in the assay listed under Rattus norvegicus [3], the Sensitisation is listed as 7.7.

Regarding `N[C@H](CCP(=O)(O)O)C(=O)O`, the Sensitisation in the assay listed under Rattus norvegicus [3] was 17. For the same compound, the IC50 in the assay listed under Rattus norvegicus [1] (Rattus norvegicus) was 2600 µM; in the assay listed under Rattus norvegicus [2] (Rattus norvegicus), 152 µM.

For `NC(CN1CC(=O)NC1=O)C(=O)O` (configuration not stated), the Sensitisation in the assay listed under Rattus norvegicus [3] worked out at 1.7. The IC50 in the assay listed under Rattus norvegicus [1] (Rattus norvegicus) amounted to 1.4 µM; in the assay filed under Rattus norvegicus [2] (Rattus norvegicus) it was 0.8 µM.

In the case of `N[C@@H](Cn1oc(=O)[nH]c1=O)C(=O)O` [QUISQUALATE], the Sensitisation in the assay filed under Rattus norvegicus [3] was 1.3. Besides, the IC50 in the assay listed under Rattus norvegicus [1] (Rattus norvegicus) was determined as 3.9 µM; in the assay filed under Rattus norvegicus [2] (Rattus norvegicus), 2.9 µM.
